We go through 1 compound from ChEMBL document CHEMBL5579886, “Selective Degradation of MLK3 by a Novel CEP1347-VHL-02 PROTAC Compound Limits the Oncogenic Potential of TNBC” (J Med Chem, 2024).

The target of test [1] is von Hippel-Lindau disease tumor suppressor/Mitogen-activated protein kinase kinase kinase 9 (Homo sapiens) (UniProt P80192+P40337). In words: PROTAC activity at VHL/DOX-inducible MLK1 (unknown origin) overexpressed in human A-375 cells assessed as protein degradation at 0.1 to 5 uM incubated for 24 hrs by immunoblot analysis. In kind it is cell-based. The settings on record: dose 0.1-5 µM. The essentials: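 A375 cells carried lentiviral DOX-inducible MLK1, MLK2 or MLK4 and were grown in RPMI-1640 with 10% FBS. Cells were seeded at 100 000/well and induced with 1 μg/mL DOX. After 24 h they were treated at 0.1–5 μM for 24 h, with DMSO as control. Levels were read by ECL immunoblot of RIPA lysates, with GAPDH or β-actin loading control.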

Test [2] deals with T1, von Hippel-Lindau disease tumor suppressor/Mitogen-activated protein kinase kinase kinase 10 (Homo sapiens) (UniProt Q02779+P40337). In words: PROTAC activity at IAP/MLK2 in human MCF7 cells assessed as protein degradation at 1 uM incubated for 24 hrs by immunoblot analysis. In kind it is cell-based. Put shortly: (§1)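 Endogenous MLK1, MLK2 or MLK4 levels in MCF-7 and MDA-MB-468 cells. Cells were grown in high-glucose DMEM with 10% FBS, seeded at 100 000 cells/well and treated the next day for 24 h, with DMSO as control. Lysis was in RIPA with protease inhibitor, followed by 10% SDS-PAGE, nitrocellulose transfer and ECL immunoblot with GAPDH or β-actin as loading control.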
Background: Immunoblotting shows a protein as a band on a membrane.

For test [3], the target named is T2, von Hippel-Lindau disease tumor suppressor/Mitogen-activated protein kinase kinase kinase 11 (Homo sapiens, UniProt Q16584+P40337). In words: PROTAC activity at VHL/MLK3 in carfilzomib-treated human MDA-MB-468 cells assessed as protein degradation at 1 uM measured after 7 hrs by immunoblot analysis. In kind it is cell-based. The essentials:
(§2)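 MCF-7 and MDA-MB-468 cells were seeded at 100 000/well. The next day they were pretreated with 1 μM carfilzomib for 1 h, then treated with 1 μM PROTAC for 7 h, with DMSO as control. Endogenous MLK3 was measured by immunoblot of RIPA lysates.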

Test [4] addresses T2, von Hippel-Lindau disease tumor suppressor/Mitogen-activated protein kinase kinase kinase 11. In words: PROTAC activity at VHL/DOX-inducible MLK3 (unknown origin) overexpressed in human HCC1806 cells assessed as protein degradation at 0.25 uM incubated for 24 hrs by immunoblot analysis. The test is classed as cell-based.
The test system of test [5] is MDA-MB-468. In words: Effect on ERK pathway in human MDA-MB-468 cells at 1 uM measured after 24 hrs by immunoblot analysis. The test is classed as functional, cell-based.
The target of test [6] is T3, von Hippel-Lindau disease tumor suppressor/Mitogen-activated protein kinase kinase kinase 21 (Homo sapiens) (UniProt P40337+Q5TCX8). In words: PROTAC activity at IAP/MLK4 in human MCF7 cells assessed as protein degradation at 1 uM incubated for 24 hrs by immunoblot analysis. The test is classed as cell-based. Put shortly: as §1
Test [7] relates to MCF7. In words: Effect on MLK3 mRNA level in human MCF7 cells at 1 uM measured after 24 hrs by RT-qPCR analysis. In kind it is functional, cell-based. The essentials: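 Total RNA extracted from MCF-7 and MDA-MB-468 cells 24 h after PROTAC treatment, purity and concentration checked spectrophotometrically, reverse transcribed to cDNA and MLK3 transcript quantified by RT-qPCR.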

Test [8] addresses T1, von Hippel-Lindau disease tumor suppressor/Mitogen-activated protein kinase kinase kinase 10 (Homo sapiens). In words: PROTAC activity at VHL/MLK2 in human MDA-MB-468 cells assessed as protein degradation at 1 uM incubated for 24 hrs by immunoblot analysis. The test is classed as cell-based. The essentials: as §1
Test [9] has as its target T2, von Hippel-Lindau disease tumor suppressor/Mitogen-activated protein kinase kinase kinase 11. In words: PROTAC activity at VHL/MLK3 in human MDA-MB-468 cells assessed as decrease in JNK pathway at 1 uM measured after 24 hrs by immunoblot analysis. In kind it is cell-based.
The test system of test [10] is MDA-MB-468. In words: Growth inhibition of human MDA-MB-468 cell spheroids in low-attachment surface at 1 uM incubated for 10 days. The test is classed as functional, cell-based. The note with it: time 10.0 day. Put shortly:
(§3)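 Cells grown 10 days in low-attachment surface plates in medium containing 1 μM PROTAC or DMSO; spheroid growth assessed.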

Test [11] concerns MDA-MB-468. In words: Induction of cell cycle arrest at G2/M phase in human MDA-MB-468 cells at 1 uM measured after 48 hrs by PI staining based flow cytometry. The test is classed as functional. The essentials: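 Cells seeded at 50 000/well, exposed to 1 μM PROTAC or DMSO for 48 h, trypsinized, fixed in ice-cold methanol and held at –20 °C; next day stained with PI/RNase solution and read by flow cytometry. Two independent experiments.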
For orientation: Flow cytometry measures light scatter and fluorescence of single cells or particles in a stream.

Test [12] deals with MCF7. In words: Growth inhibition of human MCF7 cell spheroids in low-attachment surface at 1 uM incubated for 10 days. In kind it is functional, cell-based. The settings on record: time 10.0 day. The essentials: as §3
Test [13] concerns the target T3, von Hippel-Lindau disease tumor suppressor/Mitogen-activated protein kinase kinase kinase 21 (Homo sapiens). In words: PROTAC activity at VHL/MLK4 in human MDA-MB-468 cells assessed as protein degradation at 1 uM incubated for 24 hrs by immunoblot analysis. In kind it is cell-based. The essentials: as §1
Test [14] deals with T2, von Hippel-Lindau disease tumor suppressor/Mitogen-activated protein kinase kinase kinase 11. In words: PROTAC activity at VHL/MLK3 in carfilzomib-treated human MCF7 cells assessed as protein degradation at 1 uM measured after 7 hrs by immunoblot analysis. The test is classed as cell-based. The essentials: as §2
For test [15], the system named is MDA-MB-468. In words: Induction of apoptosis in human MDA-MB-468 cells at 1 uM measured after 48 hrs by Annexin V-FITC/PI staining based flow cytometry. The test is classed as functional, cell-based. Put shortly: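 Cells seeded at 50 000/well, treated 48 h with 1 μM PROTAC or DMSO; cells plus supernatant stained with Alexa Fluor488 Annexin V for 30 min at room temperature in the dark, PI added 5 min before flow cytometry. At least three repeats.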

Test [16] concerns the target T2, von Hippel-Lindau disease tumor suppressor/Mitogen-activated protein kinase kinase kinase 11. In words: PROTAC activity at VHL/MLK3 in human MDA-MB-468 cells assessed as protein degradation measured after 4 to 48 hrs by Western blot analysis. In kind it is cell-based. The note with it: dose 1.0 µM, time 4-48 hrs. Put shortly: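 MCF-7 and MDA-MB-468 cells were seeded at 100 000/well and treated with 1 μM PROTAC for 4–48 h, with DMSO as control. MLK3 was quantified by immunoblot as percent remaining, and t1/2 of degradation was derived from the time course.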

Active and inactive are the calls of the source. The calls are words filed in the database; no cut-off is given here.

T2 sequence (P40337 whole entry, looked up): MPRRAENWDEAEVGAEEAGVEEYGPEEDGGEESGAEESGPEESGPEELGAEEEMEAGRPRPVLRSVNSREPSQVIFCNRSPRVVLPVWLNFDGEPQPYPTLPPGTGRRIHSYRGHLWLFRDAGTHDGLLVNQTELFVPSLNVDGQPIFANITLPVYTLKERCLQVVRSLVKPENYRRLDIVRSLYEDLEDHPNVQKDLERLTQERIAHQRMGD
T2 sequence (Q16584 whole entry, looked up): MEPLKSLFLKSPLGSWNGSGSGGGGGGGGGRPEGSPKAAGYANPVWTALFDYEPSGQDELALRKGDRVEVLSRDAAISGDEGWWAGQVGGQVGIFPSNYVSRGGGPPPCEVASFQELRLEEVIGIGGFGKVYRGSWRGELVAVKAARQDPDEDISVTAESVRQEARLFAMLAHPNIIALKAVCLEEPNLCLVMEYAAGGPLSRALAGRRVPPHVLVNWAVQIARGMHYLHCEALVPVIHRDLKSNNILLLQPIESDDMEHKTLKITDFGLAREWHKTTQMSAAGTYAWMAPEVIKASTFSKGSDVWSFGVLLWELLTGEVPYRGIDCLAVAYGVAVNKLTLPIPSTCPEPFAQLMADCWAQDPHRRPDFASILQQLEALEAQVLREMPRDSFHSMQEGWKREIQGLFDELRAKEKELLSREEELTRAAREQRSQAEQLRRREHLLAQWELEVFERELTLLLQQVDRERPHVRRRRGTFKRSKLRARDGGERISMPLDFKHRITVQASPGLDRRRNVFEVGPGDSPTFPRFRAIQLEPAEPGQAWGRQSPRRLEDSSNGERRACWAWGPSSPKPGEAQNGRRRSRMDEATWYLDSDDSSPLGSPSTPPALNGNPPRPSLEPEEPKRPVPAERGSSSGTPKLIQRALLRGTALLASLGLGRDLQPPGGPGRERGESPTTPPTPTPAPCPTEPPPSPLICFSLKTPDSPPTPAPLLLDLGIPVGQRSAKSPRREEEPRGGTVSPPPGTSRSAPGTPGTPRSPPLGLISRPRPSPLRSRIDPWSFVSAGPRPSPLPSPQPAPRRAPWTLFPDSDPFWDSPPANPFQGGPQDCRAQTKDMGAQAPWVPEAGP
T1 sequence (P40337 whole entry, looked up): as the sequence (P40337 whole entry, looked up) above
T1 sequence (Q02779 whole entry, looked up): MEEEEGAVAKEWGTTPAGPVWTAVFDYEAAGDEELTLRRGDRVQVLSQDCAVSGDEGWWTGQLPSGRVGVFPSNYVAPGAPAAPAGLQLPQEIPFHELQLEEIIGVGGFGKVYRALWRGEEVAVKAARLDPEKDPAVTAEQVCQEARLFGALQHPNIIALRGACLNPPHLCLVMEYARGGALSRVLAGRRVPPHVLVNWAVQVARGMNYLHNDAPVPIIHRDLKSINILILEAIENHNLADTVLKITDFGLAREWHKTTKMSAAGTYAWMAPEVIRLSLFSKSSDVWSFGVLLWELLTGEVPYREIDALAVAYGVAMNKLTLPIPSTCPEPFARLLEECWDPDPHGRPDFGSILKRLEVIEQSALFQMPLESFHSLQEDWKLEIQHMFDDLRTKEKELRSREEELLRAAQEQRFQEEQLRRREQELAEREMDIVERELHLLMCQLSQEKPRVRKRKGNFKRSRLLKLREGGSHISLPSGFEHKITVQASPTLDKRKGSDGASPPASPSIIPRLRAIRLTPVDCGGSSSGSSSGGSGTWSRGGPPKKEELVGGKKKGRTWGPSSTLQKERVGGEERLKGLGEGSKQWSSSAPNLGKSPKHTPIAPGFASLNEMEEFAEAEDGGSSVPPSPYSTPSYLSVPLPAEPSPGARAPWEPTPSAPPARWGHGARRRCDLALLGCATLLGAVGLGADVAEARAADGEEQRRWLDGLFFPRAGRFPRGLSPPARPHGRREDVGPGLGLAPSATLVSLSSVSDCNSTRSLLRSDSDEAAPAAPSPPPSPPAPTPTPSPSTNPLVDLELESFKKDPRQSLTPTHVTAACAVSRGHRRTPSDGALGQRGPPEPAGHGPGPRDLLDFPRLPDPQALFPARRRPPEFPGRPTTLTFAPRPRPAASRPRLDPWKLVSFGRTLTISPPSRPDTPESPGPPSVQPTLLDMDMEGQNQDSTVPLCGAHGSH
T3 sequence (P40337 whole entry, looked up): as the sequence (P40337 whole entry, looked up) above
T3 sequence (Q5TCX8 whole entry, looked up): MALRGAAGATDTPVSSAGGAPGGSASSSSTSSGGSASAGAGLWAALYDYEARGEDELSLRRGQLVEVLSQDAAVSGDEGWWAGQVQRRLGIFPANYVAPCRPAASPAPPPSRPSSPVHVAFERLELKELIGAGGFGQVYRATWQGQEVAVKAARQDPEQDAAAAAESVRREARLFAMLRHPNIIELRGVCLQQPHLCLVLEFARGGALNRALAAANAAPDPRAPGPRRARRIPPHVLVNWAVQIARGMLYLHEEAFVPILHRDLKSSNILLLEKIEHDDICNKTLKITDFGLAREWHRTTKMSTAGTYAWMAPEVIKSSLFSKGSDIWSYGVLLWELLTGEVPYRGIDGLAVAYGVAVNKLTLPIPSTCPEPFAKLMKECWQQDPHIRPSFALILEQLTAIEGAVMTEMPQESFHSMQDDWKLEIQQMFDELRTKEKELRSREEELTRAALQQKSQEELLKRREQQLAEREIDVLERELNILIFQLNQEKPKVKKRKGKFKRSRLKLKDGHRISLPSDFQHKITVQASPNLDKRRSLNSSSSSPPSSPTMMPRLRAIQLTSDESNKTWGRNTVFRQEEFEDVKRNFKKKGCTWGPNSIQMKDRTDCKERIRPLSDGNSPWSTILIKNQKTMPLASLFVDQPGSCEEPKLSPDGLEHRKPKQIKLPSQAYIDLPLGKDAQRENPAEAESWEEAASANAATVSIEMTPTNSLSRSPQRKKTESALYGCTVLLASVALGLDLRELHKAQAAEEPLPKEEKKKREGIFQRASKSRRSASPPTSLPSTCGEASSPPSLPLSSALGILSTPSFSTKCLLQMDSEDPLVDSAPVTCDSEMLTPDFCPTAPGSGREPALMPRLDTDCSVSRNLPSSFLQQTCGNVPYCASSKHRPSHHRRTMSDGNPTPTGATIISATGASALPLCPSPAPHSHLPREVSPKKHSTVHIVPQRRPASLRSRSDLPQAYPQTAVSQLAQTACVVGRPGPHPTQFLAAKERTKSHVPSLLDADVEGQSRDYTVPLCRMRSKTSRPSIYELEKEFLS
Sequence of von Hippel-Lindau disease tumor suppressor/Mitogen-activated protein kinase kinase kinase 9 (Homo sapiens) (P40337 whole entry, looked up): as the sequence (P40337 whole entry, looked up) above
Sequence of von Hippel-Lindau disease tumor suppressor/Mitogen-activated protein kinase kinase kinase 9 (Homo sapiens) (P80192 whole entry, looked up): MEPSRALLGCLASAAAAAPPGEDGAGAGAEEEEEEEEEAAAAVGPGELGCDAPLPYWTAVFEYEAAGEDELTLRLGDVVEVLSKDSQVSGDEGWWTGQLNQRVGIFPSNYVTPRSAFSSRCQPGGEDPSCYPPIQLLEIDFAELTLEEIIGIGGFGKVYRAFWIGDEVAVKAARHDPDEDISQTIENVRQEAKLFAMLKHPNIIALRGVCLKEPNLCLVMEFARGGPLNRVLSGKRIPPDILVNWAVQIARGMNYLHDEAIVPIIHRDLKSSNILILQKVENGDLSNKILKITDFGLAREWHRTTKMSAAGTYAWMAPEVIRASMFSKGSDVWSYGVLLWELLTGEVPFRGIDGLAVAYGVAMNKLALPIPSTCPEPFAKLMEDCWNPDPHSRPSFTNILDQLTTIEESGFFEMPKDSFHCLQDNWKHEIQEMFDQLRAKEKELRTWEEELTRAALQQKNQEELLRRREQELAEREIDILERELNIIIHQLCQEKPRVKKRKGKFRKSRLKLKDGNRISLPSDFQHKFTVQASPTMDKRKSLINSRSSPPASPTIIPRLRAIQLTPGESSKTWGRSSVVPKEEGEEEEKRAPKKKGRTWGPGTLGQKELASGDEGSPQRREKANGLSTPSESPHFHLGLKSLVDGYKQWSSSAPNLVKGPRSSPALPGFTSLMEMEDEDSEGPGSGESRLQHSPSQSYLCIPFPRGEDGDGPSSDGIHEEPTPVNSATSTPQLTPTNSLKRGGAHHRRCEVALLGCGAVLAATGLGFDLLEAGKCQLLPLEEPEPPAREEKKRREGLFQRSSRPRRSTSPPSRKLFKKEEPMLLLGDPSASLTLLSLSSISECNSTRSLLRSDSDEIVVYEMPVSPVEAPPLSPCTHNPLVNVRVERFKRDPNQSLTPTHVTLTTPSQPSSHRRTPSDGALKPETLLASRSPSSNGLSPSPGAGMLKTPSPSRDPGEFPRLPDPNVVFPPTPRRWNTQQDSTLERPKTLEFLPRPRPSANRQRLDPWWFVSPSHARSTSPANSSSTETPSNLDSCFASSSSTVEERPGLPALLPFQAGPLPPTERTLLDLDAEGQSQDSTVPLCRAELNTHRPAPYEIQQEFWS

Consider `CCSCc1ccc2c(c1)c1c3c(c4c5cc(CSCC)ccc5n5c4c1n2[C@H]1C[C@](O)(C(=O)NCCOCCOCCOCC(=O)N[C@H](C(=O)N2C[C@H](O)C[C@H]2C(=O)N[C@@H](C)c2ccc(-c4scnc4C)cc2)C(C)(C)C)[C@]5(C)O1)CNC3=O`, for which the result (in [1]; in [2]; in test [3]; in the test on MDA-MB-468 [5]; in test [6]; in the test on MCF7 [7]) was inactive. For the same compound, the outcome in test [8], in [13] and in [14] was inactive. Further, the result (in test [4]; in [9]; in the test with MDA-MB-468 [11]; with MDA-MB-468 [15]) was Active. The “growth inhibition (GI)” value in the test on MDA-MB-468 [10] was “Active”. Further, the “growth inhibition (GI)” value in the test on MCF7 [12] is “inactive”. Also, the Activity entry in [16] is “Dose-Dependent Effect”.
